Compound activity as filed in PubChem BioAssay.
TCR-CD3 inh: human TCR-CD3 binding inhibition; TAMRA-labeled TCR probe fluorescence, biochemical; inhibition, % at 9.4 µM; actives 0.37% (n = 360,000);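 further: recombinant mutant TCR 2C K166C tagged with TAMRA read by polarization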
ABHD4 inh: inhibitors of mouse ABHD4 | Q8VD66 | purified mABHD4, FP-Rh probe fluorescence polarization | AID 720543 | actives 0.54% (n = 370,000) | inhibition, % at 8.92 µM;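 active means inhibition exceeding the mean over every tested compound plus 3 SD, cut at about 30% in these data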
Target sequence (Q8VD66 whole entry, looked up): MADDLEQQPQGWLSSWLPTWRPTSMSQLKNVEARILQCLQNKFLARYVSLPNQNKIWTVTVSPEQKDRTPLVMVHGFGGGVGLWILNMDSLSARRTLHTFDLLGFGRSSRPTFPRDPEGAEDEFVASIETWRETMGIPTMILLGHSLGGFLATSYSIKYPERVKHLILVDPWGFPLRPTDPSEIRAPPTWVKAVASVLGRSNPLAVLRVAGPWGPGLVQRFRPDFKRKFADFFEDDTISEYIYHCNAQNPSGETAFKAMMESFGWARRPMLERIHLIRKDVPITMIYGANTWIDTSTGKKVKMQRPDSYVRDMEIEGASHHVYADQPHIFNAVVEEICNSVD
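Test system: mABHD4 protein; Read-out basis: % inhibition; Incubation: 45 min + 60 min at 25 °C; Repeats: single replicate; Technique: fluorescence polarization with parallel and perpendicular emission, 525/598 nm; Compound: 8.92 µM, single dose; Benchmarks: full inhibition S159A mutant plus DMSO, zero as sample-well median.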
HTRA1 inh: HTRA1 (human) protease inhibition; recombinant HTRA1, FP-rhodamine activity-based probe, fluorescence polarization; inhibition, % at 5.96 µM; actives 0.5% (n = 340,000); AID 504803; in the data active means inhibition above about 36%
SIAE inh: human SIAE inhibition, primary screen | SIAE FP-Rh probe binding, fluorescence polarization | inhibition, % at 9.66 µM | actives 0.69% (n = 370,000) | AID 1053197;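 active means inhibition above a cutoff: mean of compounds within the control limits plus 3 SD of those, cut at about 17% in these data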
rCAG RNA binder: binds r(CAG) RNA repeats; r(CAG) RNA repeat, TO-PRO-1 dye displacement fluorescence; inhibition, % at 3 µM; actives 1.3% (n = 370,000); AID 651821;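 active means inhibition above the plate cutoff, the mean of all test compounds on that plate plus 3 SD, cut at about 35% in these data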;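 further: higher means more dye released from RNA so lower well fluorescence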
HTRA1 conf: confirmation of human HTRA1 inhibitors; shares compounds with HTRA1 inh; recombinant HTRA1, FP-rhodamine activity-based probe, fluorescence polarization; inhibition, % at 5.96 µM; actives 66% (n = 1,600); AID 540248;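 active means mean inhibition over three repeats above a set limit taken from the earlier primary screen, cut at about 37% in these data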;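 further: inhibitors block probe binding so polarization drops and inhibition rises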
BSA probe FL: BSA probe counter-screen for TCR-CD3 inhibitors; inhibition, % at 9.4 µM; AID 652035; actives 10% (n = 1,200); shares compounds with TCR-CD3 inh; TAMRA-labeled BSA probe fluorescence counterscreen; in the data active means inhibition above about 23%
TCR-CD3 conf: confirmation of human TCR-CD3 interaction inhibitors | TAMRA-labeled TCR probe fluorescence binding assay | actives 48% (n = 1,200) | shares compounds with TCR-CD3 inh | inhibition, % at 9.4 µM
rCAG binder conf: r(CAG) RNA repeat binding, confirmation; shares compounds with rCAG RNA binder; TO-PRO-1 dye displacement fluorescence; actives 70% (n = 4,300); inhibition, % at 3 µM;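 active means inhibition above a per-plate cutoff, the mean inhibition of sample wells plus 3 SD, cut at about 35% in these data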;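 further: loss of TO-PRO-1 fluorescence as compound displaces dye from 1x1 AA loop RNA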
dCAG dye counter: disrupts DNA CAG TO-PRO-1 complex, flagging rCAG hits; AID 652068; d(CAG) DNA oligo TO-PRO-1 dye displacement, fluorescence; inhibition, % at 3 µM; shares compounds with rCAG RNA binder; actives 94% (n = 4,300);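 active means inhibition above its plate's cutoff, the mean test-well inhibition plus 3 SD, cut at about 4.8% in these data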;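 further: hits displace the dye from DNA and so lower well fluorescence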
mABHD4 conf: confirmation of mouse ABHD4 inhibitors; shares compounds with ABHD4 inh; purified mABHD4, FP-Rh probe fluorescence polarization; inhibition, % at 8.92 µM; actives 55% (n = 1,800); AID 720658;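 active means mean inhibition across replicates above the hit cutoff set in the primary screen, cut at about 30% in these data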
Of the large screens only hits and unclear results are named; the others gave an inactive call (follow-up assays come after a bar, where shown); ! = not active in a repeat. Only some compounds are listed: those with a hit (about 2.5% of all), similar ones and a draw of the others. Unless noted, no stated cut-off is given here; in the data, active means inhibition above about 19%; inactive means the rest.

CCN(CC)c1nc(C)c(C(C)=O)cc1C#N	none
COc1ccc(C2CC(=O)Oc3cc(O)ccc32)cc1 (stereo unspecified)	none
Cc1ccc(CNc2ccc(O)cc2)cc1	TCR-CD3 inh 27.5, ABHD4 inh 68.4, HTRA1 inh 60.4, SIAE inh 47.7 | HTRA1 conf inactive | BSA probe FL inactive | TCR-CD3 conf inactive
O=C(CSc1nc2ccccc2s1)Nc1ccc(N2CCOCC2)c(Cl)c1	none
CCOC(=O)c1sc(NS(=O)(=O)c2ccc(F)cc2)nc1C	none
Fc1cccc(Cl)c1CNc1ccc(N2CCCC2)cc1	ABHD4 inh 32, HTRA1 inh 47 | HTRA1 conf inactive | mABHD4 conf 49
COc1cc(/C=C2/C(=O)NN(c3ccc(Cl)c(Cl)c3)C2=O)cc([N+](=O)[O-])c1O	ABHD4 inh 60, HTRA1 inh 38, rCAG RNA binder 99 | HTRA1 conf 42 | rCAG binder conf 66 | dCAG dye counter 23 | mABHD4 conf 80
O=C1OC[C@H]2CCCC[C@@H](CO)ON12	none
Cc1ccc(C(=O)Nc2nnc(CC(=O)N/N=C/c3ccncc3)s2)cc1	none
CC(C)(C)NC(=O)C[C@H]1C[C@H](C(=O)N2CCCCC2)[C@@]2(CCc3ccccc3)c3[nH]c4ccc(Cl)cc4c3CCN2C1=O	none
O=C(NCc1ccccc1)C1C(c2ccccc2)=Nc2ccccc2N1C(=O)c1ccncc1 (stereo unspecified)	none (no result: HTRA1 inh)
CC(Oc1ccc2c(-c3ccccc3)cc(=O)oc2c1)C(=O)NC(Cc1c[nH]c2ccc(O)cc12)C(=O)O (stereo unspecified)	none
Cc1ccc(C(=O)NNC(=O)C(C)Oc2ccccc2F)cc1S(=O)(=O)N1CCOCC1 (stereo unspecified)	none
CCN(CC)c1ccc(N=C2C(=O)Nc3ccccc32)cc1	ABHD4 inh 46, HTRA1 inh 63 | HTRA1 conf 44 | mABHD4 conf 51
Oc1cccc(C=NCc2ccccc2)c1O	TCR-CD3 inh 29, ABHD4 inh 45, HTRA1 inh 55, SIAE inh 18 | HTRA1 conf 62 | mABHD4 conf 43
O=[N+]([O-])c1ccc(N=Nc2c(Cl)cc(O)cc2Cl)cc1	ABHD4 inh 77, HTRA1 inh 67, SIAE inh 26 | HTRA1 conf 73 | mABHD4 conf 85
N#Cc1c(N)nc2c3c(sc(=N)c2c1N)NC(=O)CC3c1c(F)cccc1Cl (stereo unspecified)	ABHD4 inh 35, HTRA1 inh 63 | HTRA1 conf inactive | mABHD4 conf inactive
O=c1ccc2[n+]([O-])c3ccc(O)cc3oc-2c1	ABHD4 inh active, HTRA1 inh 141 (no result: TCR-CD3 inh, SIAE inh) | HTRA1 conf active | mABHD4 conf active
CN(C(=O)Cn1cnc2sccc2c1=O)C1CCCCC1	none
O=[N+]([O-])c1cc(C(F)(F)F)cc([N+](=O)[O-])c1NN=C1CCCCC1	ABHD4 inh 37, HTRA1 inh 42 | HTRA1 conf inactive | mABHD4 conf inactive
CN(C)c1ccc(C=c2c3cc([N+](=O)[O-])ccc3n3c2cc(-c2ccccc2)[n+]3C)cc1	TCR-CD3 inh 57, ABHD4 inh 78, HTRA1 inh 92 | HTRA1 conf 41 | mABHD4 conf inactive
CC(=O)Nc1ccc(S(=O)(=O)NCc2ccc3c(c2)cc(C)n3C)cc1	TCR-CD3 inh 54.2, ABHD4 inh 46.1 | BSA probe FL inactive | TCR-CD3 conf inactive | mABHD4 conf inactive
O=C(NC1CC1)c1sccc1-n1cccc1	none
NC(=NCCCCCCN=C(N)/N=C(\N)Nc1ccc(Cl)cc1)/N=C(\N)Nc1ccc(Cl)cc1	ABHD4 inh 46!, HTRA1 inh 42! | HTRA1 conf 45 | mABHD4 conf 40
Cc1ccc(C(C)C)c(OCc2ccc(C(=O)N/N=C/c3ccc(O)cc3O)cc2)c1	TCR-CD3 inh 25.5, rCAG RNA binder 38.0 | BSA probe FL inactive | TCR-CD3 conf 22.1 | rCAG binder conf inactive | dCAG dye counter 14.5
CCOc1ccc(NC(=O)c2ccccc2NC(=O)CN2CCCCCC2)cc1	none
Nc1ncnc2oc(-c3ccco3)c(-c3ccco3)c12	TCR-CD3 inh 57.7, ABHD4 inh 34.1, SIAE inh 35.5, rCAG RNA binder 68.0 | BSA probe FL inactive | TCR-CD3 conf 26.9 | rCAG binder conf inactive | dCAG dye counter 16.3 | mABHD4 conf inactive
Cn1c(N)c(C(=O)CCc2ccccc2)c(=O)n(C)c1=O	none (no result: HTRA1 inh)
O=C(O)c1ccc2c(c1)S(=O)(=O)N=C1CCCCCN12	none
CCCC[C@H](C(=O)N(C)c1ccccc1)[C@@H](O)c1ccc(Cl)cc1	none (no result: TCR-CD3 inh, HTRA1 inh)
O=C(N/N=C/c1ccc(O)c(O)c1)NC12CC3CC(CC(C3)C1)C2	ABHD4 inh 33, HTRA1 inh 68 | HTRA1 conf 82 | mABHD4 conf 31
CC1CN(/C(=N\S(=O)(=O)c2ccccc2)c2ccccc2)CC(C)O1 (stereo unspecified)	none
CC(C)(C)OC(=O)NCCCC[C@@H](C(=O)N1CCN(C(=O)OC(C)(C)C)CC1)n1cc(C(CO)NC(=O)OC(C)(C)C)nn1 (stereo partly specified)	none
Cc1cc(C)c(S(=O)(=O)N2CCN(C(=O)c3cc(=O)[nH]c4ccccc34)CC2)c(C)c1	none
O=S(=O)(c1ccc(-c2ccon2)s1)N1CCOCC1	none
Nc1nc(-c2ccccc2)c(N=Nc2cccc3ccccc23)s1	ABHD4 inh 49, HTRA1 inh 76, rCAG RNA binder 35 | HTRA1 conf 80 | rCAG binder conf inactive | dCAG dye counter 18 | mABHD4 conf 58
Oc1ccccc1N=Cc1c(O)ccc2ccccc12	TCR-CD3 inh 29, ABHD4 inh 45, HTRA1 inh 63 | HTRA1 conf 78 | BSA probe FL inactive | TCR-CD3 conf 37 | mABHD4 conf 45
CCNC(=O)NCCNC(=O)c1cc(OCC(F)(F)F)ccc1OCC(F)(F)F	none
CN(C)c1ccc(NC2=C(Cl)C(=O)c3ccccc3C2=O)cc1	ABHD4 inh 43, HTRA1 inh 63 | HTRA1 conf 58 | mABHD4 conf 54
O=C(O)[C@H]1CCCC[C@H]1C(=O)Nc1ccc(Nc2ccccc2)cc1	ABHD4 inh 42, HTRA1 inh 67 | HTRA1 conf inactive | mABHD4 conf inactive
COc1ccc(N2CCN(C3CCCN(C(=O)CN4CCCCC4=O)C3)CC2)cc1 (stereo unspecified)	none
Oc1c(N=Nc2ccccn2)ccc2ccccc12	ABHD4 inh 35, HTRA1 inh 51 | HTRA1 conf 38 | mABHD4 conf inactive
CC1CC(C)CN(c2nc3c(c(=O)n(C)c(=O)n3C)n2C)C1 (stereo unspecified)	none
